Reference: ChEMBL document CHEMBL3877330, “Synthesis and Antitumor Activity Evaluation of a Novel Combi-nitrosourea Prodrug: BGCNU” (ACS Med Chem Lett, 2017)

What was measured:
[1] = Cytotoxicity against AGT-positive human SF763 cells assessed as reduction in cell viability measured after 24 hrs by CCK8 assay; assay type: functional, cell-based; conditions: SF763, 24 h
[2] = Potency index, ratio of ACNU IC50 to test compound IC50 for AGT-positive human SF763 cells; assay type: functional
Method in brief: (§1)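 Cell survival curves were run in human glioma cells, with SF763 high in AGT and SF126 lacking AGT. IC50 values came from the curves. The index is the IC50 of ACNU or BCNU alone divided by the test compound's IC50.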

[3] = Potency index, ratio of ACNU IC50 in combination with O6-BG to test compound IC50 for AGT-positive human SF763 cells; assay type: functional
Method in brief: (§2)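 Survival curves were run in AGT-high human glioma SF763 cells. […] The index is the IC50 of the combination divided by the test compound's IC50.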

[4] = Potency index, ratio of BCNU IC50 to test compound IC50 for AGT-positive human SF763 cells; assay type: functional; method in brief: as §1
[5] = Potency index, ratio of BCNU IC50 in combination with O6-BG to test compound IC50 for AGT-positive human SF763 cells; assay type: functional; method in brief: as §2
[6] = Cytotoxicity against AGT-positive human SF767 cells assessed as reduction in cell viability measured after 24 hrs by CCK8 assay; assay type: functional, cell-based; conditions: SF767, 24 h
[7] = Cytotoxicity against AGT-deficient human SF126 cells assessed as reduction in cell viability measured after 24 hrs by CCK8 assay; assay type: functional, cell-based; conditions: SF-126, 24 h
SF-126 [8] = experiment: Potency index, ratio of ACNU IC50 to test compound IC50 for AGT-deficient human SF126 cells; assay type: functional; method in brief: as §1
[9] = target: T1, Methylated-DNA--protein-cysteine methyltransferase (Homo sapiens) (UniProt P16455); experiment: Inhibition of AGT in human SF763 cells assessed as increase in dG-dC crosslinking incubated for 12 hrs by HPLC-ESI-MS/MS analysis; assay type: cell-based
T1 sequence (whole entry): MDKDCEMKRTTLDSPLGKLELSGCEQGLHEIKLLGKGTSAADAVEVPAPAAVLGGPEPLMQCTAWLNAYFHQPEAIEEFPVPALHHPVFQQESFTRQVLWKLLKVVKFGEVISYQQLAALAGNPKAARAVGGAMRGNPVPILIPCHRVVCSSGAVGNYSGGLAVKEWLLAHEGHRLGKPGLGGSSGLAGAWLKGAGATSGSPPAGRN
Method in brief: (§3)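 Glioma cells exposed to drug at 0.1, 0.2, 0.4 and 0.6 mM. Genomic DNA then extracted and dG-dC interstrand cross-link levels quantified by HPLC-ESI-MS/MS. Triplicate determinations (n=3) per concentration.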

[10] = target: T1, Methylated-DNA--protein-cysteine methyltransferase (Homo sapiens); experiment: Inhibition of AGT in human SF767 cells assessed as increase in dG-dC crosslinking incubated for 12 hrs by HPLC-ESI-MS/MS analysis; assay type: cell-based; method in brief: as §3
SF-126 [11] = experiment: Binding affinity to DNA in AGT-deficient human SF126 cells assessed as increase in dG-dC crosslinking incubated for 12 hrs by HPLC-ESI-MS/MS analysis; assay type: cell-based; method in brief: as §3
Bos taurus = species on record: Bos taurus; experiment: Binding affinity to calf thymus DNA assessed as increase in dG-dC crosslinking incubated for 12 hrs under dark condition by HPLC-ESI-MS/MS analysis
Method in brief: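 Calf thymus DNA treated directly with drug at 0.1, 0.2, 0.4 and 0.6 mM. dG-dC cross-link levels measured by HPLC-ESI-MS/MS.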

[12] = n-Octanol/water partition coefficient, log P of the compound at 2 mM by HPLC analysis; assay type: physicochemical
[13] = Cytotoxicity against AGT-positive human SF763 cells assessed as reduction in cell viability pretreated with O6-BG for 2 hrs followed by addition of compound measured after 24 hrs by CCK8 assay; assay type: functional, cell-based
Method in brief: (§4)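 Nitrosourea combined with 20 µM O6-BG. Survival curves were generated for the glioma cells across a range of drug concentrations, and IC50 was read from those curves.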

[14] = Cytotoxicity against AGT-positive human SF767 cells assessed as reduction in cell viability pretreated with O6-BG for 2 hrs followed by addition of compound measured after 24 hrs by CCK8 assay; assay type: functional, cell-based; method in brief: as §4
[15] = Cytotoxicity against AGT-deficient human SF126 cells assessed as reduction in cell viability pretreated with O6-BG for 2 hrs followed by addition of compound measured after 24 hrs by CCK8 assay; assay type: functional, cell-based; conditions: SF-126; method in brief: as §4

Row | SMILES | IC50 [1] [µM] | Ratio IC50 [2] | Ratio IC50 [3] | Ratio IC50 [4] | Ratio IC50 [5] | IC50 [6] [µM] | IC50 [7] [µM] | Ratio IC50 (SF-126 [8]) | inhibition [9] | inhibition [10] | Activity (SF-126 [11]) | Activity (Bos taurus) | logP at 2000 µM [12] | IC50 [13] [µM] | IC50 [14] [µM] | IC50 [15] [µM]
1 | Nc1nc(OCc2ccccc2)c2ncn(CCNC(=O)N(CCCl)N=O)c2n1 | 60 | 27 | 17 | 5.8 | 3.3 | 58 | 52 | 7 - 9 | Dose-dependent effect | Dose-dependent effect | Dose-dependent effect | Dose-dependent effect | 1.81 | – | – | –
2 | O=NN(CCCl)C(=O)NCCCl [CARMUSTINE] | 350 | – | – | – | – | 130 | 85 | – | Dose-dependent effect | Dose-dependent effect | Dose-dependent effect | Dose-dependent effect | – | 200 | 120 | 55
3 | Cc1ncc(CNC(=O)N(CCCl)N=O)c(N)n1 [NIMUSTINE] | 1600 | – | – | – | – | 570 | 450 | – | Dose-dependent effect | Dose-dependent effect | Dose-dependent effect | Dose-dependent effect | – | – | 400 | 360
